Compound activity as filed in PubChem.
PPC-1+TRAIL kill: kills PPC-1 cancer cells in the presence of TRAIL | PPC-1 cells + TRAIL, ATPLite viability luminescence | cell killing (% activity), % at 4 µM or 5 µM | actives 0.41% (n = 220,000);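 active means cell killing above 50% in the first pass at 4 µM, then a duplicate retest at 5 µM averaging 50% or more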;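 further: plate controls were cells with TRAIL plus DMSO for no effect and medium-only wells lacking cells for full effect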
FLuc inh counter: counter-screen for luciferase assay inhibitors: firefly luciferase inhibition; ATPLite firefly luciferase biochemical luminescence, 10 min; inhibition, % at 10 µM; actives 1.5% (n = 200,000); AID 1006;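 active means inhibition above about 50% when tested at 10 µM, limit read from the data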
Target sequence (P08659 whole entry, looked up): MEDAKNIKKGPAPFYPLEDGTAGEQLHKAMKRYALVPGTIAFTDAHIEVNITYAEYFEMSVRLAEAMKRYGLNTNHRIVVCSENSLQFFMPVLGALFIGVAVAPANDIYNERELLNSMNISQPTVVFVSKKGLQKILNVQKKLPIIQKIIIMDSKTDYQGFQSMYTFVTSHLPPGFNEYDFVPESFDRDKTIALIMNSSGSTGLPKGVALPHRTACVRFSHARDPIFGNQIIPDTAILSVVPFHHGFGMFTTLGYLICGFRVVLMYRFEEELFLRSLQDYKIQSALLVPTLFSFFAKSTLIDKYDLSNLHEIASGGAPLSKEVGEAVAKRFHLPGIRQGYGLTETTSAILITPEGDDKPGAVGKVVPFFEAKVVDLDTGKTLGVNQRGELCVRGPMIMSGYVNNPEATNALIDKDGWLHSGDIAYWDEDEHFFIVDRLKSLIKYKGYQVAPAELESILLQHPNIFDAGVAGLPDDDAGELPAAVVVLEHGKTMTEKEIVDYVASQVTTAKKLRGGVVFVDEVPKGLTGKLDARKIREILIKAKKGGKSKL
HSP90 refold inh: inhibitors of HSP90 luciferase refolding in rabbit reticulocyte lysate. AID 1789. actives 0.91% (n = 290,000). inhibition, % at 5.6 µM. luciferase refolding luminescence, 3 h;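 active means inhibition above the screen-wide mean plus 3 SD, computed separately per campaign, cut at about 16% in these data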;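 further: 0% = DMSO wells and 100% = 60 µM geldanamycin wells; inhibitors lower the luminescence because luciferase stays unfolded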
C8 TRAIL sens: sensitizes caspase-8 expressing cells to TRAIL; actives 1% (n = 360,000); AID 624354; inhibition (viability loss, TRAIL sensitization), % at 10 µM; NB7+C8 cells + TRAIL, ATPlite viability luminescence;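 active means compounds causing at least 50% loss of cell viability in the single-dose screen, relative to plate controls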
STAT3 blocker: inhibitors of IL-6 induced STAT3 signaling. actives 0.89% (n = 190,000). U3A cells, IL-6 STAT3-luciferase reporter, luminescence; host cell line lacks STAT1. inhibition, % at 5.5 µM;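 active means inhibition above the mean inhibition across all screened compounds plus 3 SD, cut at about 44% in these data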;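 further: 0% = DMSO only wells and 100% = 100 µM nifuroxazide control wells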
FLuc stim CS: firefly luciferase counter-screen for stimulation assays. ATPlite luciferase biochemical, luminescence, 10 min; 0 = ATP-free wells, 1 = DMSO control. P08659. 200,000 tested, under 10 active. activation factor at 10 µM;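 active means luciferase activation factor, scaled between plate controls, of at least 2 with compound at 10 µM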
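System: Luciferase/luciferin detection reagent, cell-free biochemical luciferase assay | Medium: PBS buffer for ATP | Dosing: Test compounds dosed from 2 mM stocks in 100% DMSO | Timing: 10 min at ambient temperature | Signal: Luminescence measurement of luciferase light output | Evaluation: Luciferase activation, seen as luminescence increase over controls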
Numbers without * were called inactive; / = not tested or not shown. An excerpt weighted towards active compounds, which were near 2.2% of everything screened.

SMILES	PPC-1+TRAIL kill	FLuc inh counter	HSP90 refold inh	C8 TRAIL sens	STAT3 blocker	FLuc stim CS
CCOC(=O)C1CCN(C(=O)CSCc2nc(-c3ccc(OCC)cc3)oc2C)CC1	27.6	-5.4	-1.6	11.1	4.6	1.1
COc1ccc(C(=O)NC(Cn2ccnc2)C(C)(C)C)cc1OC1CCN(C(C)C)CC1 (configuration not stated)	/	/	0.5	-13.8	/	/
O=C(CC1CCCC1)Nc1nc2ccccc2[nH]1	2.7	20.7	-6.2	50.6*	-6.4	0.8
N#Cc1cc2c(nc1SCC(=O)Nc1nccs1)CCCCC2	66.8*	-3.7	19.7*	58.5*	22.1	1
Cc1ccsc1C=C1C(=O)c2ccccc2C1=O	7.5	72.8*	2.9	-18.2	-5.4	0.3
C#Cc1ccc([C@H]2C=C(C(=O)N3CCOCC3)O[C@@H](OCc3ccc(CO)cc3)C2)cc1	9.2	-4.3	7.1	-4.6	/	1
COc1ccc(-n2nc(C(=O)NCC(=O)N3CCN(C)CC3)c3ccccc3c2=O)cc1OC	4.0	-2.1	-3.7	5.1	5.1	1
CCCC(=O)N1CCCC(c2cc(C(=O)Nc3ccccc3)no2)C1 (configuration not stated)	/	/	/	51.6*	/	/
Cc1cc(C)n(-c2ccc(C(=O)Nc3cc(S(=O)(=O)N(C)C)ccc3Cl)cc2)n1	1.9	-4.1	-1.8	12.4	9.5	1
Cn1c(C(C)(O)C(O)c2ccccc2)nc2ccccc21 (configuration not stated)	6.7	-1.5	0.6	/	-3.1	1
Cn1nnnc1SCc1csc(Nc2ccccc2)n1	8.1	1.2	3.2	-8.7	-5.8	1
CCC1CCCCN1Cc1nc(Cc2ccccc2Cl)no1 (configuration not stated)	0.4	/	-1.4	85.2*	/	/
O=C(NCCN1CCOCC1)NC1(C(F)(F)F)Oc2ccc(Cl)cc2O1 (configuration not stated)	14.7	-2.4	-2.0	52.0*	4.9	1
Cc1cc(C(=O)Nc2sc3c(c2C#N)CCC3)no1	24.2	65.9*	-3.9	50.9*	0.1	0.3
O=C(c1cc(-c2ccc(Cl)c(Cl)c2)on1)N1CCCCCC1	/	/	-1.5	6.2	/	/
C[C@@H](NC(=O)c1ncn2c1c(=O)[nH]c1ccc(Br)cc12)c1ccccc1	/	/	/	69.0*	/	/
COc1cc2c(cc1OC)C(c1ccc(-c3ccccc3Cl)o1)=NCC2	-5.2	61.5*	14.6	21.5	6.3	0.4
Cc1ccc(C2C(=O)c3ccccc3C2=O)cc1	/	/	-2.5	-4.8	/	/
O=C(Nc1ccccc1C(=O)N/N=C/c1ccco1)c1ccccc1	23.8	75.7*	8.4	19.2	-0.1	0.2
Cc1cc(C)n(-c2ccc(C(=O)Nc3ccc(C)c(S(=O)(=O)N4CCOCC4)c3)cc2)n1	21.6	/	-0.3	53.2*	/	/
COc1cccc(-c2[nH]nc3c2C(c2ccsc2)C(C#N)=C(N)O3)c1 (configuration not stated)	15.7	-8.8	16.3*	-20.6	4.7	1.1
Cc1cc2nc(-c3ccc(SCc4ccccn4)nc3)[nH]c2cc1C	5.8	17.5	0.6	31.3	21.7	0.8
CN(C)c1ccc(/C=C2/NC(=O)NC2=O)cc1	36.4	72.7*	0.6	40.5	15.8	0.3
COc1ccc(CNC(=O)c2ccc(CS(=O)(=O)c3ccc(C)cc3)o2)cc1	/	/	2.2	8.6	/	/
Fc1ccc(CN2C3=NCCN3c3ccccc32)cc1	4.7	/	-2.6	17.5	/	/
SMILES	PPC-1+TRAIL kill	FLuc inh counter	HSP90 refold inh	C8 TRAIL sens	STAT3 blocker	FLuc stim CS
Cc1cccc(/C(N)=N/OC(=O)c2ccco2)c1	15.7	55.6*	0.7	21.5	24.4	0.4
Cc1nc(Nc2ccccc2)sc1-c1ccccc1	32.6	84.9*	-4.8	65.7*	14.7	0.2
N#C/C(=C/c1ccc(-c2cc(C(=O)O)cc(C(=O)O)c2)o1)c1nc2ccccc2s1	-0.4	31.9	2.1	/	12.8	0.7
COc1ccccc1CNC(=O)CN(C)S(=O)(=O)c1ccc2c(c1)c(=O)n(C)c(=O)n2C	/	/	-2.9	8.0	/	/
CNC(=O)Nc1cc(NC(=O)NC)cc(C(F)(F)F)c1	0.8	/	3.8	1.8	/	/
CN=c1scc(C)n1/N=C/c1ccc(O)cc1	40.9	54.0*	4.6	38.8	24.9	0.5
CCN=c1scc(-c2ccccc2)n1/N=C/c1ccccn1	50.0	74.4*	11.6	89.3*	45.4*	0.3
CC(C)CN1C(=O)N(c2ccc(Cl)cc2)C(C)(O)CC1(C)C (configuration not stated)	/	/	-0.3	-1.9	/	/
CS(=O)(=O)c1ccc2nc(NC(=O)c3cccc([N+](=O)[O-])c3)sc2c1	/	/	-1.8	62.1*	/	/
O=C(N/N=C/c1cccnc1)c1ccc([N+](=O)[O-])cc1	26.0	67.3*	-2.4	12.4	2.9	0.3
O=C(/C=C/c1ccco1)Nc1cccc(NC(=O)/C=C/c2ccco2)n1	17.4	52.5*	-2.7	19.1	-23.9	0.5
COc1ccc(C(=O)Nc2ccccc2C(=O)O)cc1Cl	29.2	75.5*	1.7	48.9	7.2	0.2
Cc1ccc(-c2cc(N)n(Cc3ccc(Cl)cc3)n2)cc1	1.4	-4.5	3.8	8.3	45.5*	1
CNS(=O)(=O)c1cccc(C(=O)OCC(=O)Nc2ccc(N3CCCCC3)cc2)c1	15.3	3.9	3.3	-2.3	3.1	1
CC(C(=O)N1CCc2ccccc21)n1cnc2c1c(=O)n(C)c(=O)n2C (configuration not stated)	/	/	/	2.6	/	/
O=C(c1ccccc1)N1CCSC1=S	17.9	-7.0	-1.7	5.5	0.1	1.1
C(=N\Nc1nc2ccccc2[nH]1)/C1CCCCC1	20.5	74.0*	13.9	9.0	-10.8	0.3
CCOc1ccccc1NC(=O)C1CCN(c2nc(-c3ccc(OC)cc3)no2)CC1	/	/	-4.0	-1.6	/	/
COc1ccccc1/C=C/C(=O)NC(=S)Nc1ccccn1	/	/	4.0	8.7	/	/
Cc1cc(C(=O)COC(=O)c2cccc(NS(C)(=O)=O)c2)c(C)n1CC1CCCO1 (configuration not stated)	/	/	/	58.8*	/	/
Cc1ccc(C(=O)NNc2ncnc3c2cnn3C)cc1	5.4	/	2.2	15.1	/	/
CCOC(=O)CNC(=O)N1CCCC(CCC(=O)NCc2ccc(F)c(F)c2)C1 (configuration not stated)	0.4	-4.6	0.5	-9.1	-0.3	1
COc1cc(OC)cc(-c2cc3cc4c(cc3cn2)OCO4)c1	/	/	/	72.0*	/	/
CC(C)OC(=O)CSc1nnc(-c2cccnc2)n1N	15.6	-5.2	4.3	-8.5	7.3	1.1
O=C(COC(=O)c1ccccc1)Nc1ncc([N+](=O)[O-])s1	/	/	/	4.9	/	/
CC(=O)c1sc(NC(=O)C2(F)C(F)(F)C(F)(F)C(F)(F)C(F)(F)C2(F)F)nc1C	9.0	-7.8	-0.9	46.6	58.4*	1.1
CN(C)CCCN(C(=O)c1ccc(S(=O)(=O)N(C)C2CCCCC2)cc1)c1nc2ccc(Br)cc2s1	/	/	7.0	57.8*	/	/
CCOc1ccc(NCC(=O)N/N=C/C=C/c2ccccc2)cc1	36.3	55.9*	1.1	12.4	4.7	0.4
